HSF1 inh – HSF1 inhibition; NIH3T3-HGL HSE-luciferase, MG132-induced, luminescence 8 h; hits give low values; activity change, negative = inhibition, % at 7.5 µM (by protocol); hit rate 0.77% among 300,000;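 active = more than half of replicate wells show activity change below -50%, luminescence cut by over half; inconclusive = some wells, but at most half, below -50%; inactive = no replicate well below -50%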;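 also: luciferase reports HSF-1 transcriptional activity via heat shock element; 0% = median of DMSO wells and -100% = zero luminescence signal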
HIF act – HIF pathway transcriptional activation; U2OS HRE-luciferase reporter, luminescence; normalized: DMSO 0%, desferrioxamine 100%; activation, % at 7.5 µM (by protocol); hit rate 0.32% among 300,000; AID 1910;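 active = mean activation of at least 10% of the iron chelator positive control signal, with at least half of replicates also reaching 10%; inconclusive = mean and replicate majority disagree about reaching 10%; inactive = mean and most replicates under 10%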
Calb FLC – C. albicans growth modulation with fluconazole. growth inhibition, % (no concentration beside the values). C. albicans CaCi-2 + fluconazole, Alamar Blue growth, 48 h. hit rate 0.57% among 300,000;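 active = growth inhibition above about 58% in most replicates, limit read from the data, passing the limit was not always enough; inconclusive = exactly half the replicates above a set limit; inactive = most replicates below a set limit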;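 also: all wells also contain fluconazole at 8 µg/ml as a sub-toxic cotreatment; 0% = median of DMSO wells and 100% = median of geldanamycin control wells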
HSF-1 act – increases HSF-1 driven luciferase reporter signal; NIH3T3-HGL HSF-1 luciferase reporter, MG132, 8 h; 100% = twice DMSO control signal; activation, % at 9 µM; hit rate 1.7% among 300,000; AID 504408;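 active = mean replicate activation of at least 50% with a set share of replicates each reaching 50%; inconclusive = only one of those two conditions met; inactive = mean below 50% and too few replicates reaching it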;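 also: 0% = median of the neutral control wells and 100% = twice that signal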
T cruzi repl – blocks replication of Trypanosoma cruzi; AID 1885; hit rate 1.4% among 300,000; inhibition, % (test concentration not listed); T. cruzi beta-gal in NIH3T3, luminescence, 90 h;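 active = mean inhibition across valid replicates above about 55%, limit read from the data; inconclusive = mean below that limit but half or more replicates reach it; inactive = mean below it, under half of replicates reach it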;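 also: signal also drops with host cell toxicity which is not excluded here; 0% = plate median of DMSO wells and 100% = zero luminescence signal; higher percent means less beta-gal luminescence so fewer parasites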
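Read-out: Parasite load inhibition, % | Test system: Mouse NIH/3T3 fibroblasts infected with β-gal-expressing T. cruzi Tulahuen C4 | Amount: 5,000 cells/well | Medium: DMEM, 2% fetal bovine serum | Signal: GalScreen β-gal luminescence, detergent lysis, 60 min | Timing: 3 h attach, ≥90 h co-culture | Also added: Tulahuen C4 trypomastigotes, 5000/well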
The depositor's hits bear a star; ? = inconclusive. Shown are actives, neighbours in structure and some others; about 4.4% of the full set was active somewhere.

SMILES	HSF1 inh	HIF act	Calb FLC	HSF-1 act	T cruzi repl
Cc1ccc(C)c(C(=O)CSc2nnnn2C(C)C)c1	10.8	2.5	-20.5	13.0	19.2
CC(Sc1nnnn1C)C(=O)Nc1ccc(Oc2ccccc2)cc1 (stereo not given)	-68.3*	0.0	-2.2	-74.5	19.2
Cc1cc(C)nc(SCC(=O)Nc2nc(-c3ccccc3)c(-c3ccccc3)o2)n1	-3.3	-0.5	8.6	5.9	14.9
CC(=O)C1=C(C)OC(N)=C(C#N)C1c1cc2cccc(C)c2nc1Cl (stereo not given)	-3.2	-0.1	49.2	-3.6	-13.7
Fc1ccccc1NC(=S)Nc1ccc(Br)cc1	14.2	80.5*	-16.9	20.1	-35.1
O=C(O)c1ccccc1C(=O)NNc1ccc(F)cc1F	4.0	-0.2	-42.6	3.6	6.4
Cc1ccccc1NS(=O)(=O)c1cc(OCC(N)=O)c(C)cc1Cl	1.2	-0.3	118.2*	0.1	2.8
CSS(=O)(=O)c1cccc2cccnc12	53.5	-0.8	23.8	77.5*	15.8
CCCn1c(=NC(=O)c2c(-c3c(F)cccc3Cl)noc2C)c(C(=O)OCC)cc2c(=O)n3ccccc3nc21	6.8	23.3*	2.5	-7.9	46.0
Cc1cc(C)nc(Sc2nc(Cl)nc(N(c3ccccc3)c3ccccc3)n2)n1	19.7	1.0	13.4	53.8*	4.8
CC(C)(C)CC(=O)NCc1ccc(F)cc1	0.8	-0.2	-6.8	1.1	4.6
O=C(NC(=S)NNC(=O)c1ccccc1O)c1ccccc1	-5.2	-0.5	21.4	-21.5	3.5
CCN(CC(=O)c1c(N)n(C)c(=O)n(C)c1=O)c1cccc2ccccc12	61.8	-0.2	13.8	85.2*	1.4
O=C(Nc1ccc(C2SCCS2)cc1)c1ccccc1	30.6	0.8	1.3	54.2*	1.7
COc1cccc(/C=C/C(=O)c2cccc([N+](=O)[O-])c2)c1	11.9	0.0	10.0	1.4	-16.8
O=C(Nc1ccc(F)cc1)c1cccc(C(=O)Nc2ccc(F)cc2)c1	5.9	0.1	0.0	-8.4	-9.2
CC(C)(C)c1ccccc1OCC(=O)Nc1ccccc1C(=O)NCc1cccnc1	3.3	-0.9	0.2	23.8	62.3*
CCN(CC)CCSc1nc2ccccc2c(=S)n1-c1ccccc1	-2.5	-0.1	7.4	-1.5	64.4*
Cc1ccc2nc(-c3ccc(SCC(=O)Nc4ccc5c(c4)OCCO5)nc3)[nH]c2c1	35.9	5.3	-4.9	55.5*	-7.7
COc1ccc(Nc2c3c(nc4ccc(C)cc24)CCC3)cc1	7.9	-0.6	-27.5	-7.3	29.7
OCCNC(=S)NCCc1ccccc1	3.4	-0.1	-7.4	-5.0	-6.3
CC(C)(C)N1C(=O)[C@H]2[C@@H](c3ccc(Br)cc3)N3C(=O)N(c4ccccc4)C(=O)[C@@]3(Cc3ccccc3)[C@H]2C1=O	4.3	-1.2	5.3	18.7	-5.3
COc1ccc(C(=O)Nn2c(C)nc3ccccc3c2=O)cc1	-1.7	0.9	-19.0	-17.2	-6.7
Cc1nn(-c2ccccc2)c2c1C(c1ccncc1)C(C#N)=C(N)O2 (stereo not given)	1.5	0.0	4.8	25.6	-18.8
N#C/C(=C/c1ccco1)c1nc2ccccc2s1	43.9	2.3	1.2	99.7*	-4.3
SMILES	HSF1 inh	HIF act	Calb FLC	HSF-1 act	T cruzi repl
C=CCOc1ccc(/C=N/Nc2ccccn2)cc1OC	29.3	5.3	-0.1	65.5*	4.1
COc1ccc(-c2cc(C(=O)N3CCN(c4cccc(C)c4C)CC3)c3ccccc3n2)cc1OC	0.6	2.2	-3.4	6.1	62.3*
CCn1c(COc2ccc(C)cc2)nc2ccccc21	46.8	2.8	-1.6	80.9*	-10.0
CC(C)(C)C(=O)Nc1ccc(-c2csnn2)cc1	16.8	2.6	-0.4	7.4	-4.1
CN(c1ccccc1C(=O)Nc1ccc(F)c(Cl)c1)S(C)(=O)=O	4.2	0.1	6.6	31.2	9.6
CCCCCCCCNc1ncnc2ccccc12	18.2	0.1	76.4*	23.3	25.9
Cc1ccc(OCCCn2c(CO)nc3ccccc32)cc1	4.1	2.1	-8.3	-14.8	-2.0
CNC(=O)/C(C#N)=C/c1ccc(-c2ccc(Cl)cc2)o1	29.9	2.3	?	73.1*	13.5
CCC(C)n1c(-c2cccs2)nc2nc3ccccc3nc21 (stereo not given)	-3.3	-0.5	35.2	16.1	14.6
O=[N+]([O-])c1ccc(-c2csc(Nc3ccccc3)[n+]2Cc2ccccc2)cc1	30.9	0.7	-5.7	84.1*	43.0
Cc1ccc(N2CC(C(=O)Nc3cccnc3)CC2=O)cc1C (stereo not given)	-8.5	-0.2	1.8	-13.0	0.4
COc1cccc(/C=N/NC(=O)c2nnn(-c3nonc3N)c2C(C)C)c1	3.0	-0.2	4.2	7.9	-3.2
O=C(CSc1ncnc2c1nnn2Cc1ccc(F)cc1)NCC1CCCO1 (stereo not given)	43.9	1.0	0.6	62.6*	-14.8
Cc1ccc2nsnc2c1S(=O)(=O)NCCc1c(C)[nH]c2ccc(F)cc12	-1.0	-0.4	-3.3	5.2	3.4
CC(C)c1ccc(-c2c(C#N)c(N)nc3c2CCCCC3)cc1	-0.9	267.9*	6.2	-6.1	3.7
Cc1ccccc1C(=O)Nc1nnc(CC(=O)N/N=C/c2cn(Cc3ccccc3)c3ccccc23)s1	-3.3	-1.2	-19.7	-0.3	-2.8
CCOC(=O)C1(CCOc2ccccc2)CCN(Cc2cc(OC)c3c(c2)OCO3)CC1	26.5	-0.5	?	56.8*	60.4*
Cc1nc(N2CCN(C(=O)c3ccco3)CC2)c2c3c(sc2n1)CCC3	6.3	-0.5	26.2	17.6	7.4
CC(=O)Nc1ccc(OCC(O)Cn2c3ccccc3c3ccccc32)cc1 (stereo not given)	-18.3	-0.2	1.8	-2.0	31.9
O=C(Nc1cc(S(=O)(=O)N2CCOCC2)ccc1-n1cncn1)c1ccc(Cl)cc1	0.5	1.2	9.8	-0.3	63.1*
CN(C)CCCN(C(=O)/C=C/c1cccs1)c1nc2c(F)cccc2s1	0.8	-0.8	?	-8.4	56.0*
C#Cc1ccc(CN2CCN(CCCc3ccccc3)C(CCO)C2)cc1 (stereo not given)	5.2	-0.5	-0.3	1.7	20.6
CC(=O)NCCc1nc2cc(NC(=O)COc3cccc(C)c3)ccc2n1C	4.2	0.1	-10.7	-2.2	-18.8
CCOc1ccc(C(=O)Nc2nnc(C3=COCCO3)o2)cc1	-5.4	0.0	-3.1	4.5	-24.4
CCOC(=O)/C(=N\Nc1ccc(Br)cc1)N1CC(C)OC(C)C1 (stereo not given)	-0.6	0.4	-9.4	-16.5	-2.3
